RanGTP-Imp inh: inhibitors of RanGTP-importin-beta interaction, primary screen, biochemical, FRET, CFP-Ran, YFP-importin-beta, homogeneous; cell-free CFP-Ran/YFP-importin-beta FRET ratio; inhibition, % (no concentration beside the values); actives 1.1% (n = 300,000);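 active = more than half of the replicate wells show a fall in the fluorescence ratio signal beyond about 16%, limit read from the data, passing the limit was not always enough; inconclusive = exactly half of the replicate wells pass the set limit; inactive = fewer than half of replicates pass the limit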;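 also: 0% = DMSO wells and 100% = Ran loaded with GDP instead of GTP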
Hck-Nef inh: inhibitors of human Hck kinase activated by Nef; Recombinant Hck-YEEI plus Nef, Z-Lyte FRET kinase assay; inhibition, % at 20 µM; actives 0.68% (n = 220,000); AID 463187;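 active = Hck-Nef kinase inhibition above about 50%, limit read from the data; inactive = inhibition below that limit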;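 also: 0% = DMSO with Hck plus Nef and 100% = Hck alone without Nef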
Target sequence (P08631 whole entry, looked up): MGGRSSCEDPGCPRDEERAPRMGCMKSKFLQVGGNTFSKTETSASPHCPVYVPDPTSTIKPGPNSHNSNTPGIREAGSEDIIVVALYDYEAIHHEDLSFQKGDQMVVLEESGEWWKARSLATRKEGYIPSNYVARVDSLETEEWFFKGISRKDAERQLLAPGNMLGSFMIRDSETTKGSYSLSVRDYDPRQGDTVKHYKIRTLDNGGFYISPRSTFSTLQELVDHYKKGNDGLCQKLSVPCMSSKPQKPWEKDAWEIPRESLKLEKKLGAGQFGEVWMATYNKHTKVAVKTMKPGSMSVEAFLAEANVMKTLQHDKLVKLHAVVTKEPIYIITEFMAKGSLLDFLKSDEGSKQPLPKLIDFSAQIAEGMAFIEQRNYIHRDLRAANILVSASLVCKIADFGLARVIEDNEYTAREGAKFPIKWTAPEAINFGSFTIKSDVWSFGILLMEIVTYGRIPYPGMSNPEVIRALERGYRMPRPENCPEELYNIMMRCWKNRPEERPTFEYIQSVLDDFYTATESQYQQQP
Runt-CBFb FRET: blocks binding of human RUNX1 Runt domain to CBFb. Q01196+Q13951. Cerulean-Runt/Venus-CBFb FRET ratio 530/480, 1 h. inhibition, % at 20 µM. actives 0.46% (n = 220,000);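 active = inhibition over about 50% at 20 µM in the single-dose screen, limit read from the data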;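 also: 0% = DMSO wells and 100% = excess unlabeled CBFb competitor control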
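Assay system: Cerulean-tagged RUNX1 Runt domain (FRET donor) fusion protein / Amount: 100 nM each of Venus-CBFb and Cerulean-Runt domain / Medium: Tris buffer pH 7.5 with salts and BSA / Also added: Venus-CBFb 100 nM / Schedule: 1 h complex formation plus 1 h compound treatment, room temperature / Signal: FRET fluorescence / Read-out: loss of energy transfer signal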
Runt-SMMHC FRET: inhibitors of human RUNX1 Runt domain binding to CBFb-SMMHC; inhibition, % at 20 µM; Q01196+Q13951; Cerulean-Runt/Venus-CBFb-SMMHC FRET ratio 530/480, 1 h; actives 0.74% (n = 220,000);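 active = mean inhibition across duplicate retests at 20 µM reaching about 50%, limit read from the data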;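 also: 0% = DMSO wells and 100% = wells with excess untagged CBFb-SMMHC; inhibitors lower the FRET ratio by blocking Runt binding to CBFb-SMMHC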
TbHK1 inh: T. brucei hexokinase 1 inhibition; actives 0.11% (n = 220,000); inhibition, % at 10 µM; recombinant TbHK1, G6PDH-coupled NADH A340;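 active = inhibition of 50% or more in the single-dose primary screen; inactive = inhibition below 50%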
p97 ATPase inh: blocks human p97 ATPase activity; actives 0.42% (n = 220,000); inhibition, % at 8 µM; P55072; recombinant p97 ATPase, Kinase-Glo ATP luminescence, 3 h; AID 1481; in the data active = inhibition above about 15%;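 also: 0% = DMSO vehicle and 100% = wells lacking enzyme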
* marks the source's active call; other numbers are inactive results. The list is not random: actives were taken first. Their share in the collection is about 2.1%.

Screening CCOc1ccc(N(C(=O)c2ccc(S(=O)(=O)N3CCCC3)cc2)C2C=CS(=O)(=O)C2)cc1 (configuration not stated) returned RanGTP-Imp inh 3.7.
N=c1c(C(=O)NCC2CCCO2)cc2c(=O)n3ccccc3nc2n1Cc1cccnc1 (configuration not stated) was read as RanGTP-Imp inh 182.1*, Hck-Nef inh 128.2*, Runt-CBFb FRET 17.9, Runt-SMMHC FRET 57.4*, TbHK1 inh -10.9 and p97 ATPase inh -0.1.
Screening COc1ccc(C2CC(c3ccccc3)=NN2c2ccc(S(N)(=O)=O)cc2)cc1 (configuration not stated) returned RanGTP-Imp inh 4.2, Hck-Nef inh 107.9*, Runt-CBFb FRET 1.6, Runt-SMMHC FRET 29.3, TbHK1 inh -14.5 and p97 ATPase inh -0.6.
For Cc1ccc2sc3ccc(NC(=O)c4ccccc4Cl)cc3c(=O)c2c1 the results were RanGTP-Imp inh 113.6*, Hck-Nef inh 8.2, Runt-CBFb FRET 34.9, Runt-SMMHC FRET 101.3*, TbHK1 inh -1.4 and p97 ATPase inh -1.6.
Screening O=C(NCCN1CCOCC1)c1cc([N+](=O)[O-])cc([N+](=O)[O-])c1 returned RanGTP-Imp inh 9.7.
Nc1ccc2[nH]ncc2c1 was read as RanGTP-Imp inh inconclusive, Hck-Nef inh 3.9, Runt-CBFb FRET 20.2, Runt-SMMHC FRET 56.9*, TbHK1 inh -6.9 and p97 ATPase inh 4.2.
`COCCCn1c(=O)/c(=C\c2ccc(OC(F)F)c(OC)c2)s/c1=C(/C#N)C(N)=O` gave RanGTP-Imp inh -173.3, Hck-Nef inh 8.3, Runt-CBFb FRET -89.1, Runt-SMMHC FRET 81.1*, TbHK1 inh -13.6 and p97 ATPase inh 3.7.
O=C(O)C(Cc1ccccc1)N1C(=O)/C(=C/c2cccc3ccccc23)SC1=S (configuration not stated) was read as Hck-Nef inh 63.2*, Runt-CBFb FRET -8.5, Runt-SMMHC FRET -10.9, TbHK1 inh 13.3 and p97 ATPase inh -4.1.
Screening CCOCCc1c(O)nc(SCC(=O)N2CCOCC2)[nH]c1=O returned RanGTP-Imp inh 4.3.
`COc1ccc(CCNC(=S)Nc2cccc(C)c2C)cc1` gave RanGTP-Imp inh 27.3*, Hck-Nef inh 4.7, Runt-CBFb FRET -0.4, Runt-SMMHC FRET 5.4, TbHK1 inh 6.1 and p97 ATPase inh -3.6.
Screening O=C(N=C1SC2CS(=O)(=O)CC2N1c1cccc(Cl)c1Cl)C1CCCO1 (configuration not stated) returned RanGTP-Imp inh 3.9.
Screening COc1ccccc1N1CCN(C(=O)c2cc3c(=O)n4cccc(C)c4nc3s2)CC1 returned RanGTP-Imp inh 31.0*.
Screening Nc1ccc(C#Cc2ccc3sc4ccccc4c(=O)c3c2)cc1 returned RanGTP-Imp inh -2.1.
`CC(=O)c1sc(N/N=C\c2ccccc2O)nc1C` gave RanGTP-Imp inh 37.9*, Hck-Nef inh 13.5, TbHK1 inh -21.5 and p97 ATPase inh 0.2.
`Cc1ccc(S(=O)(=O)N2CCN(C(=O)c3ccc4nc[nH]c4c3)CC2)cc1` gave RanGTP-Imp inh -7.9.
Screening CCOC(=O)c1ccc(NC(=O)N2CCN(c3ccccc3OC)CC2)cc1 returned RanGTP-Imp inh 27.2*, Hck-Nef inh 2.3, Runt-CBFb FRET 1.5, Runt-SMMHC FRET -1.1, TbHK1 inh -0.1 and p97 ATPase inh -3.4.
CCn1c(C)c(C(C)=O)c(N2CCN(c3ccccc3)CC2)nc1=S was read as RanGTP-Imp inh 19.5*, Hck-Nef inh 1.8, Runt-CBFb FRET -61.6, Runt-SMMHC FRET 10.6, TbHK1 inh -10.8 and p97 ATPase inh 2.0.
For CCn1c(C)c(C(C)=O)c(N2CCN(C(c3ccccc3)c3ccccc3)CC2)nc1=S the results were RanGTP-Imp inh 57.3*, Hck-Nef inh -5.8, Runt-CBFb FRET 18.0, Runt-SMMHC FRET 23.4, TbHK1 inh -21.7 and p97 ATPase inh -0.2.
`CCOC(=O)CCc1c(C)c2ccc(OCC(=O)N(CC)CC)c(C)c2oc1=O` gave RanGTP-Imp inh -3.5, Hck-Nef inh -3.3, Runt-CBFb FRET 1.2, Runt-SMMHC FRET -0.8, TbHK1 inh -18.7 and p97 ATPase inh 1.8.
CC(C)CC(NC(=O)C(CO)NC(=O)C1CCC(=O)N1)C(N)=O (configuration not stated) was read as RanGTP-Imp inh 0.3, Hck-Nef inh 18.0, Runt-CBFb FRET -1.3, Runt-SMMHC FRET -0.8, TbHK1 inh -0.1 and p97 ATPase inh 4.1.
`CCCCn1c(=O)nc2n(-c3ccc(C)cc3)c3ccccc3cc-2c1=O` gave RanGTP-Imp inh 59.6*, Hck-Nef inh 4.0, Runt-CBFb FRET 54.3*, Runt-SMMHC FRET 82.3*, TbHK1 inh -5.9 and p97 ATPase inh 0.2.
`COC(=O)c1c(NC(=O)C(C)(C)C)sc2c1CCN(Cc1ccccc1)C2` gave RanGTP-Imp inh 32.4*.
`CC(C)(C)c1ccc(/C=C2\Oc3cc(O)ccc3C2=O)cc1` gave RanGTP-Imp inh 2.8.
For CCOc1cc(/C=N/NC(=O)C(N)=O)cc(Br)c1O the results were RanGTP-Imp inh 0.1, Hck-Nef inh 8.8, Runt-CBFb FRET 5.0, Runt-SMMHC FRET 1.5, TbHK1 inh -36.4 and p97 ATPase inh 3.9.
N=c1c(C(=O)NCCc2ccccc2)cc2c(=O)n3ccccc3nc2n1Cc1ccco1 was read as RanGTP-Imp inh 73.7*.
`Cc1cc(C(=O)COC(=O)c2ccccc2Br)c(C)n1CC1CCCO1` (configuration not stated) gave RanGTP-Imp inh -1.4, Hck-Nef inh 25.3, Runt-CBFb FRET -1.0, Runt-SMMHC FRET -0.2, TbHK1 inh -12.7 and p97 ATPase inh -12.5.
Screening CCNC(=O)/C(C#N)=C/c1c(N2CCOCC2)nc2ccccn2c1=O returned RanGTP-Imp inh 9.0, Hck-Nef inh 15.0, Runt-CBFb FRET 62.7*, Runt-SMMHC FRET 81.1*, TbHK1 inh -16.2 and p97 ATPase inh 6.7.
Screening COc1cccc(-c2nc(-c3ccc4c(c3)-c3ccccc3S4(=O)=O)c(-c3ccccc3)[nH]2)c1OC returned RanGTP-Imp inh 15.5*, Hck-Nef inh -9.6, Runt-CBFb FRET -11.3, TbHK1 inh -17.2 and p97 ATPase inh 1.4.
Screening Cc1cccc(N2C(=O)C3C4C=CC(CC4)C3C2=O)c1 (configuration not stated) returned RanGTP-Imp inh -4.3.
For Cc1snc(SCC(=O)c2ccc([N+](=O)[O-])cc2)c1C#N the results were Hck-Nef inh -55.6, Runt-CBFb FRET 21.1, Runt-SMMHC FRET 60.5*, TbHK1 inh -1.5 and p97 ATPase inh 6.1.
O=c1oc2ccccc2cc1-c1nc2c(s1)CCCC2 was read as RanGTP-Imp inh 82.8*, Hck-Nef inh 33.5, Runt-CBFb FRET 52.0*, Runt-SMMHC FRET 42.0, TbHK1 inh 6.2 and p97 ATPase inh -6.5.
